Assay results: paper PMC8694313 (RSC Advances, 2021)
Values after ≈ are worked out from the molar mass of the structure shown.

What was measured:
[1] = tested on: Bacillus subtillis; assay: In vitro antibacterial MIC determination; format: cell-based
Method in brief: (§1)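 Bacteria grown on nutrient agar, subcultured to log phase in nutrient broth, then diluted in sterile saline to about 10^5–10^6 CFU mL−1. Test compounds diluted in acetone, DMSO or diethyl ether (ether preferred). Saturated disks placed on spread-plated inoculum and incubated at 37 °C for 24 h. MIC determined across different compound concentrations, with streptomycin as standard.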

[2] = tested on: Staphylococcus aureus; assay: In vitro antibacterial MIC determination; format: cell-based
Method in brief: as §1

[3] = tested on: Escherichia coli; assay: In vitro antibacterial MIC determination; format: cell-based
Method in brief: as §1

[4] = tested on: Pseudomonas aeruginosa; assay: In vitro antibacterial MIC determination; format: cell-based
Method in brief: as §1

[5] = tested on: Aspergillus niger; assay: In vitro antifungal MIC, poison plate technique; format: cell-based
[6] = tested on: Aspergillus flavus; assay: In vitro antifungal MIC, poison plate technique; format: cell-based
[7] = tested on: Rhizopus arrhizus; assay: In vitro antifungal MIC, poison plate technique; format: cell-based
[8] = target: T1, COX-1 (Ovis aries, UniProt P05979); assay: Colorimetric COX; format: biochemical, ovine; details: read-out: % inhibition of COX, COX-1
T1 sequence (P05979 25-600): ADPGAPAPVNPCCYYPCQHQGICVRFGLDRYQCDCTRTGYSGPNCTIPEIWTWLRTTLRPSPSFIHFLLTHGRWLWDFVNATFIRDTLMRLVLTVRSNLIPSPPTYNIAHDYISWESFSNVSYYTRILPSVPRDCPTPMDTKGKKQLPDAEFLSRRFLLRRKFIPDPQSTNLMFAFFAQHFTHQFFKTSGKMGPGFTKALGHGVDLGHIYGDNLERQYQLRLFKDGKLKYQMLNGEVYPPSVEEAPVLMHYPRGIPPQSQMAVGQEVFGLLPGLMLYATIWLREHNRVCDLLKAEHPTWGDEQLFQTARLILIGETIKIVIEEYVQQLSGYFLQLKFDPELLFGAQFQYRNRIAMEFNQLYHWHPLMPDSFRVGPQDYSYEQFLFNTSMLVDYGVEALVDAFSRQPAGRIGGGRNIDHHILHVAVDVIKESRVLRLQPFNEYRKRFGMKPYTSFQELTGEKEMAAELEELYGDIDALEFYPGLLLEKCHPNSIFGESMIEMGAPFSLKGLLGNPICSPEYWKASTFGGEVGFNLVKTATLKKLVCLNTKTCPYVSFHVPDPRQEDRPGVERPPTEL

[9] = target: T2, COX-2 (Ovis aries, UniProt P79208); assay: Colorimetric COX; format: biochemical, ovine; details: read-out: % inhibition of COX, COX-2
T2 sequence (P79208 17-603): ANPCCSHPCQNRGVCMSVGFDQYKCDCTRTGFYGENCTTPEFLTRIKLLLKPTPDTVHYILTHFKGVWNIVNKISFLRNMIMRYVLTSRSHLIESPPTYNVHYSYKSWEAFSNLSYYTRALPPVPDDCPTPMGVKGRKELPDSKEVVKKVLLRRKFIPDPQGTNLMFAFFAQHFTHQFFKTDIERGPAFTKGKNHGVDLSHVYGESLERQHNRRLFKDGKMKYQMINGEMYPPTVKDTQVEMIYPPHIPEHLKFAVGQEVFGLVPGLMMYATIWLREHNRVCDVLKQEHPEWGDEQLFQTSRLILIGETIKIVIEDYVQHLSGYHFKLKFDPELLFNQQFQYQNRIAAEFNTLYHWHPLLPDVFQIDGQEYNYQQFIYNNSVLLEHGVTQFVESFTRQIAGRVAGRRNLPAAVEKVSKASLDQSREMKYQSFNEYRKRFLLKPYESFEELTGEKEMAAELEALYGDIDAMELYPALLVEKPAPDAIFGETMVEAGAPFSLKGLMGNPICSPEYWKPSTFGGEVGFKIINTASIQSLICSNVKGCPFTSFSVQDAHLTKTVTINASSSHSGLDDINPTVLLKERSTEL

[10] = tested on: carrageenan-induced paw edema; assay: Carrageenan induced hind paw edema assay; format: in vivo; details: rat, 100 mg kg^−1 p.o., mean ± SEM
Method in brief: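 Rats, six per group, acclimatized one week (25 ± 2 °C, 12 h light/dark, standard pellets, water ad libitum). […] Paw volume measured by plethysmometer displacement to the lateral malleolus at 1, 3 and 6 h. Mean ± SEM.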

[11] = tested on: RAW 264.7 cells; assay: MTT assay, LPS-induced inflammation in RAW 264.7; format: cell-based, murine; details: RAW 264.7, pre-treatment 100 μM and 200 μM, then LPS; Fig. 4
Method in brief: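 Mouse RAW 264.7 macrophages kept in high-glucose DMEM with 10% heat-inactivated FBS and 1% penicillin–streptomycin at 37 °C, 5% CO2. Cells seeded at 5 × 10^5 cells per mL, pretreated 1 h with test compound (100 or 200 μM), then stimulated with […] for 24 h. Medium replaced; 0.5 mg mL−1 MTT for 3 h; formazan dissolved in DMSO; OD read at 540 nm. Percent inflammation derived by subtracting percent viability relative to control.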

[12] = tested on: RAW 264.7 cells; assay: Nitrite; format: cell-based, murine; details: RAW 264.7, 100 μM and 200 μM pre-treatment; Fig. 5
Method in brief: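 RAW 264.7 cells (1 × 10^6) seeded in flasks and left to adhere overnight. Pretreated 1 h with test compound (100 or 200 μM), then 100 μM LPS for 24 h at 37 °C, 5% CO2. Supernatant mixed with an equal volume of Griess reagent (0.1% naphthylethylenediamine and 1% sulfanilamide, 1:1, in 5% phosphoric acid) for 10 min in the dark at room temperature; A540 read. Nitrite quantified from a NaNO2 standard curve (0.1–6.25 μM), expressed as μmol NO2−/mg protein. Triplicates.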

MIC [1] | MIC [2] | MIC [3] | MIC [4] | inhibition at 100 µM [8] | inhibition at 200 µM [8] | inhibition at 100 µM [9] | inhibition at 200 µM [9] | Structure (SMILES) | MIC [5] | MIC [6] | MIC [7] | Paw volume ([10]; 1 h after carrageenan) | Paw volume ([10]; 3 h after carrageenan) | Paw volume ([10]; 6 h after carrageenan) | anti-inflammatory activity against LPS induced cell death / inflammation (MTT) [11] | inhibition of LPS-induced NO production [12]
31.6 ± 1.03 µg/mL (≈ 85.5 µM) | 21.9 ± 0.33 µg/mL (≈ 59.2 µM) | 30.1 ± 0.72 µg/mL (≈ 81.6 µM) | 31.9 ± 1.04 µg/mL (≈ 86.3 µM) | 37.3 ± 0.32% | 45.5 ± 0.77% | 23.5 ± 0.55% | 38.64 ± 0.33% | O=S(=O)(NC[C@@H](O)[C@@H]1CCc2cc(F)ccc2O1)c1ccc(F)cc1 [Compound 8a, N-((R)-2-((S)-6-Fluorochroman-2-yl)-2-hydroxyethyl)-4-fluorobenzenesulfonamide] | 22.3 ± 0.27 µg/mL (≈ 60.4 µM) | 23.1 ± 0.25 µg/mL (≈ 62.4 µM) | 22.8 ± 0.54 µg/mL (≈ 61.7 µM) |  |  |  |  | 
26 ± 0.42 µg/mL (≈ 67.2 µM) | 20.32 ± 0.06 µg/mL (≈ 52.6 µM) | 21.1 ± 0.45 µg/mL (≈ 54.7 µM) | 30.36 ± 0.22 µg/mL (≈ 78.5 µM) | 43.1 ± 0.8% | 69.02 ± 0.5% | 37.7 ± 0.35% | 63.6 ± 0.32% | O=C(NC[C@@H](O)[C@@H]1CCc2cc(F)ccc2O1)OCC(Cl)(Cl)Cl [Compound 9b, 2,2,2-Trichloroethyl ((R)-2-((S)-6-fluorochroman-2-yl)-2-hydroxyethyl)carbamate] | 24.7 ± 0.7 µg/mL (≈ 63.9 µM) | 23.8 ± 0.67 µg/mL (≈ 61.6 µM) | 19.2 ± 0.48 µg/mL (≈ 49.8 µM) | 0.76 ± 0.48 mL | 0.88 ± 0.16 mL | 1.50 ± 0.25 mL |  | 
27.7 ± 0.44 µg/mL (≈ 97.6 µM) | 18.1 ± 0.8 µg/mL (≈ 63.8 µM) | 27.2 ± 0.92 µg/mL (≈ 96.1 µM) | 31.7 ± 0.88 µg/mL (≈ 112 µM) | 41.4 ± 0.62% | 52.16 ± 0.3% | 29.7 ± 0.75% | 38.59 ± 0.29% | CCOC(=O)NC[C@@H](O)[C@@H]1CCc2cc(F)ccc2O1 [Compound 9d, Ethyl((R)-2-((S)-6-fluorochroman-2-yl)-2-hydroxyethyl)carbamate] | 28.46 ± 0.14 µg/mL (≈ 100 µM) | 25.2 ± 0.66 µg/mL (≈ 89 µM) | 31.3 ± 0.45 µg/mL (≈ 110 µM) |  |  |  |  | 
26.1 ± 0.3 µg/mL (≈ 83.8 µM) | 19 ± 1.08 µg/mL (≈ 61.2 µM) | 22.7 ± 0.26 µg/mL (≈ 73 µM) | 28.8 ± 0.6 µg/mL (≈ 92.5 µM) | 39.6 ± 0.08% | 51.64 ± 0.32% | 24.3 ± 0.2% | 41.66 ± 0.23% | CC(C)COC(=O)NC[C@@H](O)[C@@H]1CCc2cc(F)ccc2O1 [Compound 9c, Isobutyl ((R)-2-((S)-6-fluorochroman-2-yl)-2-hydroxyethyl)carbamate] | 19.3 ± 0.47 µg/mL (≈ 62.1 µM) | 19.8 ± 0.37 µg/mL (≈ 63.6 µM) | 25.6 ± 0.48 µg/mL (≈ 82.1 µM) |  |  |  |  | 

Structure (SMILES) | MIC [1] | MIC [2] | MIC [3] | MIC [4] | inhibition at 100 µM [8] | inhibition at 200 µM [8] | inhibition at 100 µM [9] | inhibition at 200 µM [9] | MIC [5] | MIC [6] | MIC [7] | Paw volume ([10]; 1 h after carrageenan) | Paw volume ([10]; 3 h after carrageenan) | Paw volume ([10]; 6 h after carrageenan) | anti-inflammatory activity against LPS induced cell death / inflammation (MTT) [11] | inhibition of LPS-induced NO production [12]
COC(=O)NC[C@@H](O)[C@@H]1CCc2cc(F)ccc2O1 [Compound 9a, Methyl ((R)-2-((S)-6-fluorochroman-2-yl)-2-hydroxyethyl)carbamate] | 20.5 ± 0.76 µg/mL (≈ 76.1 µM) | 16.6 ± 0.35 µg/mL (≈ 61.5 µM) | 21.7 ± 1.06 µg/mL (≈ 80.6 µM) | 19.5 ± 1.25 µg/mL (≈ 72.3 µM) | 50.66 ± 0.33% | 75.33 ± 0.14% | 18.1 ± 0.88% | 52.42 ± 0.21% | 11.2 ± 1.08 µg/mL (≈ 41.6 µM) | 12.7 ± 0.8 µg/mL (≈ 47 µM) | 14.2 ± 0.69 µg/mL (≈ 52.7 µM) | 0.72 ± 0.72 mL | 1.06 ± 0.52 mL | 1.56 ± 0.33 mL | strong anti-inflammatory activity | strong inhibition
